This is a sample that favours compounds with a hit; in the whole collection about 3.3% have one here.
STAT3 act: IL-6 driven STAT3 reporter potentiators, primary screen, U3A cells, luciferase, luminescence, MLSCN library; AID 871, 2007; activation (% of control), % at 5.6 µM; IL-6 STAT3-luciferase reporter; 100% = signal with IL-6 EC80 alone; 190,000 compounds, 0.91% hits;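 active means activation above the screen-wide mean of compound activation plus 3 SD, cut at about 130% in these data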;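 further: 0% = background luminescence of wells with medium and substrate only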
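System – human U3A cells carrying STAT3-luciferase construct · Probe or stimulus – Interleukin-6, 33 ng/mL · Schedule – compound 1 h, then IL-6 6 h at 37 °C · Signal – luminescence from STAT3-driven luciferase reporter · Evaluation – percent of IL-6-only median luminescence · Benchmarks – IL-6-only high control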
AHR activator: AHR activators, primary screen, cell-based, luminescence, luciferase reporter, human; Aryl hydrocarbon receptor (Homo sapiens), P35869; AHR-responsive luciferase reporter cells; activation, % at 5 µM; 320,000 compounds, 2.5% hits; in the data active means activation above about 47%;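 further: 0% = vehicle wells and 100% = reference agonist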
FXN GAA850 act: FXN promoter activators, primary screen, cell-based, luciferase luminescence, HEK293 lucGAA850; HEK293 lucGAA850 FXN promoter luciferase reporter, 24 h; percent of 10 µM SAHA response; activation, % at 6 µM; 360,000 compounds, 0.56% hits; AID 540364, 2011;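 active means activation above the average of all compounds screened plus 3 SD, cutoff fixed separately per campaign, cut at about 7.5% in these data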;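 further: 0% = DMSO wells and 100% = 10 µM SAHA wells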
ABCB6 inh MLPCN: ABCB6 transporter inhibitors, primary screen, K562-ABCB6 cells, flow cytometry, MLPCN library. K562-ABCB6 porphyrin accumulation, 1 h; hits give low values. fluorescence ratio to DMSO, % at 10 µM. ATP-binding cassette sub-family B member 6 (Homo sapiens), Q9NP58. 360,000 compounds, 0.19% hits;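 active means fluorescence ratio to DMSO below 75%, the collection mean minus 3 SD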;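 further: signal is porphyrin accumulated inside mitochondria; 100% equals median channel fluorescence of DMSO control wells; lower ratio means ABCB6 inhibition with less porphyrin fluorescence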
AHR act confirm: AHR activators, confirmation, cell-based, luminescence, luciferase reporter, human; AID 2845, 2010; 2,300 compounds, 87% hits; human cells, AHR-responsive luciferase reporter; shares compounds with AHR activator; activation, % at 9 µM; in the data active means activation above about 49%;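 further: HepG2 hepatoma cells carrying a DRE-driven firefly luciferase reporter; 0% = vehicle wells and 100% = reference agonist wells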
PXR act counter: human PXR activators, counter-screen for AHR activator project, cell-based, luciferase luminescence; 2,300 compounds, 88% hits; activation, % at 11.6 µM; shares compounds with AHR activator; cell-based PXR reporter; in the data active means activation above about 11%;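 further: human hepatoma DPX-2 cells expressing full-length human PXR; 0% = DMSO and 100% = reference agonist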
Target sequence (O75469 whole entry, looked up): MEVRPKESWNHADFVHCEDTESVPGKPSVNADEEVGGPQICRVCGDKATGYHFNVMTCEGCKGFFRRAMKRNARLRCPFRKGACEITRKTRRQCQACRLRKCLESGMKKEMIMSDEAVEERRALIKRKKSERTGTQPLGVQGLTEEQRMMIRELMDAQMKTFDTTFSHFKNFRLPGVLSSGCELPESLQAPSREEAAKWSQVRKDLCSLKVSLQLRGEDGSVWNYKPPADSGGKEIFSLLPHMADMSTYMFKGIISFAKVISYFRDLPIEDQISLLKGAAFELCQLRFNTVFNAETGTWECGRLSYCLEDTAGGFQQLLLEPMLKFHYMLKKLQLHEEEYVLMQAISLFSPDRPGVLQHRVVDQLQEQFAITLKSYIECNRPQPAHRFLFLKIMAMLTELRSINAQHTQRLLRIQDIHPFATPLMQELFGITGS
Active calls of the source: *; x = not tested or not shown.

SMILES	STAT3 act	AHR activator	FXN GAA850 act	ABCB6 inh MLPCN	AHR act confirm	PXR act counter
CCCCCCC(=O)Nc1nc(C)c(-c2csc(Nc3cc(Cl)ccc3C)n2)s1	97	79*	1	96	81*	17*
Cc1ccc(C(=O)N2CCc3ccccc32)cc1C	x	x	6	100	x	x
CCc1ccc(CN(C)C(=O)C2CCC(=O)N(Cc3ccccn3)C2)cc1 (stereo not drawn)	x	-2	0	94	x	x
COc1ccc(OC)c(S(=O)(=O)N2Cc3ccccc3CC2C(=O)Nc2nccs2)c1 (stereo not drawn)	124	84*	0	95	60*	135*
COc1ccc(Nc2ncnc3nc[nH]c23)cc1OC	96	90*	0	97	75*	21*
COc1cccc(-c2nc(C(N)=O)c3[nH]c(=O)n(-c4ccccc4)c3n2)c1OC	96	88*	2	98	61*	10*
COc1ccc2oc(C(=O)N3CCN(C(=O)c4ccco4)CC3)c(C)c2c1	x	5	1	92	x	x
c1ccc2oc(-c3ccc4nc[nH]c4c3)nc2c1	93	97*	2	94	147*	14*
CCOC(=O)[C@H]1[C@H]2COc3cc(OC)ccc3[C@@H]2N2C(=O)N(c3cccc(F)c3)C(=O)[C@@]12C	x	1	1	99	x	x
CC(=O)Nc1ccccc1Oc1ccccc1	106	-1	-1	106	x	x
O=S1(=O)CC(N2CC=CC2)CN1Cc1cn(Cc2cccc(Cl)c2)nn1 (stereo not drawn)	x	x	x	95	x	x
Cc1ccc2c(c1)/C(=C/c1ccco1)C(=O)N2	86	116*	4	101	99*	23*
CCN(CC)CCCNc1cc(C)c(C#N)c2nc3ccccc3n12	x	x	1	79	x	x
Cc1sc(NC(=O)c2oc3ccccc3c2C)c(C#N)c1C	96	9	0	101	x	x
c1cnc2c(OCc3nc4ccccc4[nH]3)cccc2c1	156*	110*	6	82	149*	110*
O=[N+]([O-])c1ccc(Cl)cc1CNc1ccc(F)c(F)c1	101	106*	1	98	80*	20*
O=c1c2[nH]c3ccc(F)cc3c2ncn1CCCn1ccnc1	86	96*	-1	101	81*	18*
COc1cc(NC(=O)c2ccnn2C)c(OC)cc1Cl	87	129*	1	100	135*	23*
CC(C)C[C@H]1CN(CCCC[C@H]2CNC(=O)C(=O)N2CCC2CCCCC2)C(=O)C(=O)N1CC1CCCCC1	x	x	x	96	x	x
Brc1ccc(-c2csc(Nc3nc(-c4ccc(Br)cc4)cs3)n2)cc1	x	85*	1	97	116*	17*
O=C1N/C(=N\N=C\c2ccco2)SC1Cc1ccccc1[N+](=O)[O-] (stereo not drawn)	x	83*	1	98	71*	28*
Cc1cnc(C(=O)OCc2ccc(C#N)cc2)cn1	x	2	-1	101	x	x
C=CCn1c(=N)n(CC(=O)c2ccccc2)c2ccccc21	x	102*	-1	103	88*	47*
CC(C)(C)c1ccc(NC(=O)c2ccsc2)cc1	x	1	4	100	x	x
CCN(CC)C(=N)N1c2ccccc2CCC1C (stereo not drawn)	105	1	0	103	x	x
SMILES	STAT3 act	AHR activator	FXN GAA850 act	ABCB6 inh MLPCN	AHR act confirm	PXR act counter
CN(C(=O)c1nn(C)c2c1CSc1ccccc1-2)c1ccc(F)cc1	x	105*	-1	103	47*	64*
Cc1nc(C)n(C(C)CNC(=O)c2cccc(Br)c2)n1 (stereo not drawn)	x	x	2	96	x	x
CC1=C(C(=O)OC(C)C)C(c2coc3ccccc3c2=O)C2=C(CCCC2=O)N1 (stereo not drawn)	127	17	1	87	x	x
COc1cc(N=Nc2ccc3ccccc3c2)ccc1O	x	84*	7	96	28	13*
CNC(=O)c1ccsc1NC(=O)c1sc2ccccc2c1Cl	103	120*	4	97	116*	19*
COc1cc(/C=C2\SC(=S)N(Nc3ccccc3)C2=O)ccc1O	106	3	3	216	x	x
O=C(N/N=C/c1cc(Br)cs1)c1c[nH]c2ccccc12	x	91*	-2	101	145*	26*

Screening results: PubChem BioAssay, several laboratories
